Where a SMILES comes first, the peptide text is derived from it. Where no end group is shown, it is not given here. [ ]: non-standard residue; d: D form. pS = N[C@@H](COP(=O)(O)O)C(=O)O
Tests used:
TAZ2 = details: doubly-phosphorylated peptide; fluorescence anisotropy and NMR spectroscopy; cited from earlier work
[1] = biological target: T1, TAZ2 domain of CBP (residues 1764–1855) (Mus musculus, UniProt P45481); experiment: Fluorescence anisotropy competition with Alexa594-labeled E7; type: binding; details: ratio of fluorescence anisotropy competition KDs
T1 sequence (P45481 1764-1855): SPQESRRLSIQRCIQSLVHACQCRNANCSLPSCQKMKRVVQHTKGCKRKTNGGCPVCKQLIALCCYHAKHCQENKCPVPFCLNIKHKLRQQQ
In short: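 Tracer: Alexa Fluor 594-labelled E7(1–51) C24A/A50C (dye at position 50), 20 nM, in 20 mM Tris, 50 mM NaCl, 1 mM DTT, pH 7.0. It was pre-bound to 0.8 μM TAZ2 (>90% saturation). Unlabelled E7 peptides were titrated in and the anisotropy decrease read at 590/617 nm. Apparent KD came from a competition fit using the tracer KD from direct TAZ2 titration.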

| Molecule | binding affinity for TAZ2 (TAZ2) | KD of CR2 relative to the preceding CR1 motif (stronger) [1] |
| --- | --- | --- |
| ppE7(1–51): doubly-phosphorylated (S31, S32) HPV16 E7(1–51) peptide (MHGDTPTLHEYMLDLQPETTDLYCYEQLND[pS][pS]EEEDEIDGPAGQAEPDRAH) | low nanomolar range |  |
| CC(C)C[C@H](NC(=O)[C@H](CCC(N)=O)NC(=O)[C@H](CCC(=O)O)NC(=O)[C@H](Cc1ccc(O)cc1)NC(=O)[C@H](CS)NC(=O)[C@H](Cc1ccc(O)cc1)NC(=O)[C@H](CC(C)C)NC(=O)[C@H](CC(=O)O)NC(=O)[C@@H](NC(=O)[C@@H](NC(=O)[C@@H](N)CCC(=O)O)[C@@H](C)O)[C@@H](C)O)C(=O)N[C@@H](CC(N)=O)C(=O)N[C@@H](CC(=O)O)C(=O)N[C@@H](CO)C(=O)N[C@@H](CO)C(=O)N[C@@H](CCC(=O)O)C(=O)N[C@@H](CCC(=O)O)C(=O)N[C@@H](CCC(=O)O)C(=O)N[C@@H](CC(=O)O)C(=O)N[C@@H](CCC(=O)O)C(=O)O [CR2(18–37)] (H-ETTDLYCYEQLNDSSEEEDE-OH) |  | seven-fold |
